Data as given in ChEMBL document CHEMBL1833913, “Structure-activity relationship study of pyridazine derivatives as glutamate transporter EAAT2 activators” (Bioorg Med Chem Lett, 2011).
The source made the active and inactive calls. No cut-off for these calls is given here.

Columns and labels:
Astrocyte [1] = experiment: Increase of EAAT2 expression in mouse primary astrocytes at 10 uM after 4 hrs by Western blot analysis relative to control; type: functional
How it was run: (§1)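 PA-EAAT2 cells (primary astrocyte line stably expressing EAAT2 mRNA) were incubated with compound at 10 μM for 4 h or 24 h. Cells were then harvested and EAAT2 protein measured by Western blot. Results are given as fold increase over DMSO control.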

Astrocyte [2] = experiment: Increase of EAAT2 expression in mouse primary astrocytes at 10 uM after 24 hrs by Western blot analysis relative to control; type: functional; how it was run: as §1

Cc1ccccc1COc1ccc(-c2ccccn2)nn1
fold change (FC) (Astrocyte [1]): 2
fold change (FC) (Astrocyte [2]): 2.5

Fc1cccc(Cl)c1CSc1ccc(-c2ccccn2)nn1
fold change (FC) (Astrocyte [1]): inactive
fold change (FC) (Astrocyte [2]): 2

Clc1cccc(CSc2ccc(-c3ccccn3)nn2)c1Cl
fold change (FC) (Astrocyte [1]): inactive
fold change (FC) (Astrocyte [2]): 2.4

Cc1ccccc1CSc1ccc(-c2ccccn2)cn1
fold change (FC) (Astrocyte [1]): 1.3
fold change (FC) (Astrocyte [2]): inactive

Cc1cccc(CSc2ccc(-c3ccccn3)nn2)c1
fold change (FC) (Astrocyte [1]): 2
fold change (FC) (Astrocyte [2]): 2.8

Oc1ccc(-c2ccccn2)nn1
fold change (FC) (Astrocyte [1]): 1.5
fold change (FC) (Astrocyte [2]): 1.6

Clc1ccc(Cl)c(CSc2ccc(-c3ccccn3)nn2)c1
fold change (FC) (Astrocyte [1]): 1.4
fold change (FC) (Astrocyte [2]): 2.5

Fc1ccc(Sc2ccc(-c3ccccn3)nn2)c(Cl)c1
fold change (FC) (Astrocyte [1]): 1.3
fold change (FC) (Astrocyte [2]): 2.5

Fc1cccc(Cl)c1COc1ccc(-c2ccccn2)nn1
fold change (FC) (Astrocyte [1]): 1.1
fold change (FC) (Astrocyte [2]): 2.9

Cc1ccc(COc2ccc(-c3ccccn3)nn2)c(C)c1
fold change (FC) (Astrocyte [1]): inactive
fold change (FC) (Astrocyte [2]): 2

Cc1ccccc1CCSc1ccc(-c2ccccn2)nn1
fold change (FC) (Astrocyte [1]): 1.2
fold change (FC) (Astrocyte [2]): 2.8

Fc1cccc(F)c1CSc1ccc(-c2ccccn2)nn1
fold change (FC) (Astrocyte [1]): 2.1
fold change (FC) (Astrocyte [2]): 2.2

Cc1ccccc1CSc1ccc(-c2ccccc2)nn1
fold change (FC) (Astrocyte [1]): 1.1
fold change (FC) (Astrocyte [2]): 2

Fc1ccccc1CSc1ccc(-c2ccccn2)nn1
fold change (FC) (Astrocyte [1]): 2.2
fold change (FC) (Astrocyte [2]): 3.1

Fc1cccc(Cl)c1CSc1ccc(-c2cccnc2)nn1
fold change (FC) (Astrocyte [1]): inactive
fold change (FC) (Astrocyte [2]): 2.3

Cc1ccccc1CS(=O)(=O)c1ccc(-c2ccccn2)nn1
fold change (FC) (Astrocyte [1]): 2.3
fold change (FC) (Astrocyte [2]): 1.1

Clc1ccccc1CSc1ccc(-c2cccnc2)nn1
fold change (FC) (Astrocyte [1]): 1.2
fold change (FC) (Astrocyte [2]): 1.2

Cc1ccccc1COc1ccc(-c2ccccn2)nc1
fold change (FC) (Astrocyte [1]): 1.5
fold change (FC) (Astrocyte [2]): inactive

Cc1ccccc1CNc1ccc(-c2ccccn2)nn1
fold change (FC) (Astrocyte [1]): 1.7
fold change (FC) (Astrocyte [2]): 2.6

Cc1ccccc1CSc1ccc(-c2cccnc2)nn1
fold change (FC) (Astrocyte [1]): 1.5
fold change (FC) (Astrocyte [2]): inactive

Fc1cccc(Cl)c1CCOc1ccc(-c2ccccn2)nn1
fold change (FC) (Astrocyte [1]): 2.2
fold change (FC) (Astrocyte [2]): 3.1

Cc1cccc(C)c1COc1ccc(-c2ccccn2)nn1
fold change (FC) (Astrocyte [1]): 2.1
fold change (FC) (Astrocyte [2]): 3.2

Fc1ccc(CSc2ccc(-c3ccccn3)nn2)c(Cl)c1
fold change (FC) (Astrocyte [1]): 1.6
fold change (FC) (Astrocyte [2]): 1.7

c1ccc(CSc2ccc(-c3ccccn3)cc2)cc1
fold change (FC) (Astrocyte [1]): 1.2
fold change (FC) (Astrocyte [2]): 1.1

Clc1ccc(CSc2ccc(-c3ccccn3)nn2)c(Cl)c1
fold change (FC) (Astrocyte [1]): 1.8
fold change (FC) (Astrocyte [2]): inactive

Cc1ccc(-c2ccc(SCc3c(F)cccc3Cl)nn2)cc1
fold change (FC) (Astrocyte [1]): 1.2
fold change (FC) (Astrocyte [2]): 2.3

Fc1ccc(COc2ccc(-c3ccccn3)nn2)c(F)c1
fold change (FC) (Astrocyte [1]): inactive
fold change (FC) (Astrocyte [2]): 2.3

Cc1ccc(CSc2ccc(-c3ccncc3)nn2)cc1
fold change (FC) (Astrocyte [1]): 1.3
fold change (FC) (Astrocyte [2]): 2.4

O=S(=O)(Cc1ccccc1Cl)c1ccc(-c2ccccn2)nn1
fold change (FC) (Astrocyte [1]): 1.6
fold change (FC) (Astrocyte [2]): inactive
